How the values were obtained:
Type in all cases: functional
SN12C = assay: Cytotoxicity against human SN12C cells assessed as cell growth at 10 uM after 48 hrs by SRB assay relative to control; conditions: read-out: Activity
How it was run: (§1)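 First-stage NCI DTP one-dose screen against the 60 human tumour cell line panel. Compounds were tested at a single 10 μM level, and results are given as growth percentage.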

UACC-62 = assay: Cytotoxicity against human UACC62 cells assessed as cell growth at 10 uM after 48 hrs by SRB assay relative to control; conditions: UACC-62, 48 h, read-out: Activity
How it was run: (§2)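 NCI-60 one-dose screen run by NCI DTP: each cell line exposed to a single 10 µM dose, and percentage growth recorded against untreated growth.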

OVCAR-8 = assay: Cytotoxicity against human OVCAR8 cells assessed as cell growth at 10 uM after 48 hrs by SRB assay relative to control; conditions: OVCAR-8, 48 h, read-out: Activity; how it was run: as §1
CCRF-CEM = assay: Cytotoxicity against human CCRF-CEM cells assessed as cell growth at 10 uM after 48 hrs by SRB assay relative to control; conditions: read-out: Activity
How it was run: (§3)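 First-stage NCI-60 screen by the NCI Developmental Therapeutics Program. Each compound was tested once at a single concentration of 10 μM against the 60-cell-line panel. Growth percentage was reported for each cell line.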

SNB-75 = assay: Cytotoxicity against human SNB75 cells assessed as cell growth at 10 uM after 48 hrs by SRB assay relative to control; conditions: SNB-75, 48 h, read-out: Activity; how it was run: as §2
K562 = assay: Cytotoxicity against human K562 cells assessed as cell growth at 10 uM after 48 hrs by SRB assay relative to control; conditions: K562, 48 h, read-out: Activity; how it was run: as §3
LOX IMVI = assay: Cytotoxicity against human LOXIMVI cells assessed as cell growth at 10 uM after 48 hrs by SRB assay relative to control; conditions: read-out: Activity; how it was run: as §3
Malme-3M = assay: Cytotoxicity against human MALME-3M cells assessed as cell growth at 10 uM after 48 hrs by SRB assay relative to control; conditions: read-out: Activity; how it was run: as §3
TK-10 = assay: Cytotoxicity against human TK10 cells assessed as cell growth at 10 uM after 48 hrs by SRB assay relative to control; conditions: TK-10, 48 h, read-out: Activity; how it was run: as §2
COLO 205 = assay: Cytotoxicity against human COLO205 cells assessed as cell growth at 10 uM after 48 hrs by SRB assay relative to control; conditions: COLO 205, 48 h, read-out: Activity; how it was run: as §3
RPMI-8226 = assay: Cytotoxicity against human RPMI8226 cells assessed as cell growth at 10 uM after 48 hrs by SRB assay relative to control; conditions: RPMI-8226, 48 h, read-out: Activity; how it was run: as §1
NCI-H460 = assay: Cytotoxicity against human NCI-H460 cells assessed as cell growth at 10 uM after 48 hrs by SRB assay relative to control; conditions: NCI-H460, 48 h, read-out: Activity; how it was run: as §1
SR = assay: Cytotoxicity against human SR cells assessed as cell growth at 10 uM after 48 hrs by SRB assay relative to control; conditions: read-out: Activity; how it was run: as §2
DU-145 = assay: Cytotoxicity against human DU145 cells assessed as cell growth at 10 uM after 48 hrs by SRB assay relative to control; conditions: DU-145, 48 h, read-out: Activity; how it was run: as §3
SK-MEL-28 = assay: Cytotoxicity against human SK-MEL-28 cells assessed as cell growth at 10 uM after 48 hrs by SRB assay relative to control; conditions: SK-MEL-28, 48 h, read-out: Activity; how it was run: as §1
OVCAR-4 = assay: Cytotoxicity against human OVCAR4 cells assessed as cell growth at 10 uM after 48 hrs by SRB assay relative to control; conditions: OVCAR-4, 48 h, read-out: Activity; how it was run: as §1
UO-31 = assay: Cytotoxicity against human UO31 cells assessed as cell growth at 10 uM after 48 hrs by SRB assay relative to control; conditions: UO-31, 48 h, read-out: Activity; how it was run: as §2
NCI-H322M = assay: Cytotoxicity against human NCI-H322M cells assessed as cell growth at 10 uM after 48 hrs by SRB assay relative to control; conditions: read-out: Activity; how it was run: as §1
SK-MEL-5 = assay: Cytotoxicity against human SK-MEL-5 cells assessed as cell growth at 10 uM after 48 hrs by SRB assay relative to control; conditions: SK-MEL-5, 48 h, read-out: Activity; how it was run: as §1
HOP-92 = assay: Cytotoxicity against human HOP92 cells assessed as cell growth at 10 uM after 48 hrs by SRB assay relative to control; conditions: HOP-92, 48 h, read-out: Activity; how it was run: as §3
OVCAR-3 = assay: Cytotoxicity against human OVCAR3 cells assessed as cell growth at 10 uM after 48 hrs by SRB assay relative to control; conditions: OVCAR-3, 48 h, read-out: Activity; how it was run: as §1
BT-549 = assay: Cytotoxicity against human BT549 cells assessed as cell growth at 10 uM after 48 hrs by SRB assay relative to control; conditions: BT-549, 48 h, read-out: Activity; how it was run: as §3
MCF7 = assay: Cytotoxicity against human MCF7 cells assessed as cell growth at 10 uM after 48 hrs by SRB assay relative to control; conditions: MCF7, 48 h, read-out: Activity; how it was run: as §3
RXF 393 = assay: Cytotoxicity against human RXF393 cells assessed as cell growth at 10 uM after 48 hrs by SRB assay relative to control; conditions: RXF 393, 48 h, read-out: Activity; how it was run: as §1
U-251 = assay: Cytotoxicity against human U251 cells assessed as cell growth at 10 uM after 48 hrs by SRB assay relative to control; conditions: U-251, 48 h, read-out: Activity; how it was run: as §2
SF-268 = assay: Cytotoxicity against human SF268 cells assessed as cell growth at 10 uM after 48 hrs by SRB assay relative to control; conditions: SF-268, 48 h, read-out: Activity; how it was run: as §1
NCI-H23 = assay: Cytotoxicity against human NCI-H23 cells assessed as cell growth at 10 uM after 48 hrs by SRB assay relative to control; conditions: NCI-H23, 48 h, read-out: Activity; how it was run: as §1
HCC 2998 = assay: Cytotoxicity against human HCC2998 cells assessed as cell growth at 10 uM after 48 hrs by SRB assay relative to control; conditions: HCC 2998, 48 h, read-out: Activity; how it was run: as §3
HCT-116 = assay: Cytotoxicity against human HCT116 cells assessed as cell growth at 10 uM after 48 hrs by SRB assay relative to control; conditions: HCT-116, 48 h, read-out: Activity; how it was run: as §3
CAKI-1 = assay: Cytotoxicity against human Caki1 cells assessed as cell growth at 10 uM after 48 hrs by SRB assay relative to control; conditions: CAKI-1, 48 h, read-out: Activity; how it was run: as §3
IGROV-1 = assay: Cytotoxicity against human IGROV1 cells assessed as cell growth at 10 uM after 48 hrs by SRB assay relative to control; conditions: IGROV-1, 48 h, read-out: Activity; how it was run: as §3
HT-29 = assay: Cytotoxicity against human HT-29 cells assessed as cell growth at 10 uM after 48 hrs by SRB assay relative to control; conditions: HT-29, 48 h, read-out: Activity; how it was run: as §3

Compound `O=C1c2ccccc2C(=O)c2c1cc(Cl)c1nsnc21` has a growth at 10 µM (SN12C) of 71.9%, a growth at 10 µM (UACC-62) of 72.9% and a growth at 10 µM (OVCAR-8) of -4.57%. It also gave a growth at 10 µM (CCRF-CEM) of -41.8%, a growth at 10 µM (SNB-75) of 85.2% and a growth at 10 µM (K562) of 2.44%. It also gave a growth at 10 µM (LOX IMVI) of 10.2%, a growth at 10 µM (Malme-3M) of 97.1% and a growth at 10 µM (TK-10) of 134%. The growth at 10 µM (COLO 205) was 99.1%, the growth at 10 µM (RPMI-8226) was 27.8% and the growth at 10 µM (NCI-H460) was 100%. The growth at 10 µM (SR) was -23.9%, the growth at 10 µM (DU-145) was 97% and the growth at 10 µM (SK-MEL-28) was 132%. For the same compound, the growth at 10 µM (OVCAR-4) was -75%, the growth at 10 µM (UO-31) was 80.2% and the growth at 10 µM (NCI-H322M) was 108%. It also gave a growth at 10 µM (SK-MEL-5) of 72.5%, a growth at 10 µM (HOP-92) of -52.2% and a growth at 10 µM (OVCAR-3) of 49.9%. It also gave a growth at 10 µM (BT-549) of 102%, a growth at 10 µM (MCF7) of 65.4% and a growth at 10 µM (RXF 393) of 71.9%. For the same compound, the growth at 10 µM (U-251) was 29.2%, the growth at 10 µM (SF-268) was 37% and the growth at 10 µM (NCI-H23) was 75%. For the same compound, the growth at 10 µM (HCC 2998) was 106%, the growth at 10 µM (HCT-116) was 48.1% and the growth at 10 µM (CAKI-1) was 96.5%. The growth at 10 µM (IGROV-1) was 52.5%.

For `Cc1cccc(C)c1Sc1cc2c(c3nsnc13)C(=O)c1ccccc1C2=O`, the growth at 10 µM (SN12C) was 67.7%, the growth at 10 µM (UACC-62) was 91.7% and the growth at 10 µM (OVCAR-8) was 59%. For the same compound, the growth at 10 µM (CCRF-CEM) was 34.8%, the growth at 10 µM (SNB-75) was 69.4% and the growth at 10 µM (K562) was 43.1%. The growth at 10 µM (LOX IMVI) was 44.6%, the growth at 10 µM (Malme-3M) was 73.7% and the growth at 10 µM (TK-10) was 119%. For the same compound, the growth at 10 µM (COLO 205) was 98.8%, the growth at 10 µM (RPMI-8226) was 55.6% and the growth at 10 µM (NCI-H460) was 87.4%. The growth at 10 µM (SR) was 35.5%, the growth at 10 µM (DU-145) was 106% and the growth at 10 µM (SK-MEL-28) was 89.3%. The growth at 10 µM (OVCAR-4) was 4%, the growth at 10 µM (UO-31) was 66.7% and the growth at 10 µM (NCI-H322M) was 83.8%. The growth at 10 µM (SK-MEL-5) was 70.2%, the growth at 10 µM (OVCAR-3) was 1% and the growth at 10 µM (BT-549) was 105%. The growth at 10 µM (MCF7) was 68.6%, the growth at 10 µM (RXF 393) was 76.2% and the growth at 10 µM (U-251) was 53.9%. The growth at 10 µM (SF-268) was 79.5%, the growth at 10 µM (NCI-H23) was 67.4% and the growth at 10 µM (HCC 2998) was 101%. It also gave a growth at 10 µM (HT-29) of 97.7%, a growth at 10 µM (HCT-116) of 65% and a growth at 10 µM (CAKI-1) of 61%. It also gave a growth at 10 µM (IGROV-1) of 66.4%.

Reference: ChEMBL document CHEMBL3621107, “Ring fusion strategy for synthesis and lead optimization of sulfur-substituted anthra[1,2-c][1,2,5]thiadiazole-6,11-dione derivatives as promising scaffold of antitumor agents” (Eur J Med Chem, 2015)
